Reference: PubChem BioAssay
Records with an inconclusive call do not appear. Active and inactive are the calls of the source.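 The calls were made as follows, unless noted: active = viability at or below 27.92% in each of two runs, the all-compound median minus 4 SD; inconclusive = no clear call, values can overlap the other calls; inactive = the rest.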

Key:
[1] = S. cerevisiae growth inhibition in permissive medium (OD615), pilot counter-assay for S. cerevisiae lifespan shortening project, permissive growth control (AID 705;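 active = growth inhibition above 25% in both replicates, a cutoff set 3 SD above the mean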); details: OD615, 24 h, at 10 µM, stronger effect = higher value
In short: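 System: S. cerevisiae with engineered DeaD lifespan system. Medium: SC raffinose/galactose permissive medium. Doses: single compound dose of 10 µM, 0.25% DMSO final. Schedule: 24 h exposure, 30 °C. Measured by: OD615 turbidity read. Read-out: growth inhibition.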

[2] = S. cerevisiae growth inhibition in restrictive medium, OD615, pilot screen, restrictive growth control, yeast lifespan reduction project (AID 706;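 active = growth inhibition above a set limit, 3 SD over mean compound inhibition, in both replicates, cut at about 43% in these data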;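 also: modified DeaD lifespan yeast strain shifted to restrictive glucose medium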); details: OD615, 48 h, at 10 µM, stronger effect = higher value
In short: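 Assay system – genetically modified Saccharomyces cerevisiae, DeaD replicative lifespan assay strain · Medium – CSMM-D glucose medium · Doses – 10 µM compound, 0.25% DMSO · Times – 4 h pre-incubation, 48 h exposure at 30 °C · Signal – optical density at 615 nm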

[3] = doxorubicin toxicity protection in MRP-1 cells – H69AR cells, CellTiter-Glo, duplicate, MRP-1 activator project, pilot screen (AID 807;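 active = viability increase at or above a cutoff of the median across tested compounds plus 3 SD, cut at about 8.5% in these data, passing the limit was not always enough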;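 also: compound pretreatment 18-22 h then 72 h combined with doxorubicin; 0% = doxorubicin alone and 100% = vehicle without doxorubicin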); details: H69AR viability with doxorubicin, CellTiter-Glo luminescence; at 10 µM; stronger effect = higher value
[4] = viability of HCT116 without oncogenic beta-catenin – human colon tumor cells, pilot screen (AID 823;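 active = cell viability at or below a set limit in both duplicate runs, the limit being the all-compound median minus 4 SD, cut at about 23% in these data, passing the limit was not always enough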;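 also: 0% = wells killed by 20 µM Hyamine and 100% = untreated DMSO cell wells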); details: HCT116 beta-catenin knockout viability, CellTiter-Glo, 60 h; at 10 µM; stronger effect = lower value
[5] = viability of PTEN-null HCT116 cells – cell-based, HCT116 clonal line, CellTiter-Glo, pilot screen (AID 824); details: HCT116 PTEN-deleted viability, 60 h, at 10 µM, stronger effect = lower value;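 also: 0% = 20 µM Hyamine control and 100% = vehicle cell control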
[6] = RAM pathway blockade in budding yeast – dse1pr::URA3 reporter, 5-FOA selection, pilot screen (AID 869;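 active = inhibition over a set limit, the all-compound mean plus 3 SD, in both replicate runs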;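 also: 0% = DMSO wells with no growth and 100% = 10 µM 1-NA-PP1 with full growth; RAM network block rescues cells from 5-FOA so hits raise OD615 growth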); details: S. cerevisiae dse1pr::URA3 5-FOA growth, OD615, 2 d; at 10 µM; stronger effect = higher value; strain carries analog-sensitive mutant Cbk1 kinase
[7] = RAM signaling pathway blockade in yeast – S. cerevisiae, Pdr1DBD-CYC8 efflux-inhibited sensitized strain, primary screen (AID 1298;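 active = RAM network inhibition above 8.4% in each of two replicates, 3 SD over the compound average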;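 also: 0% = DMSO untreated cells without growth and 100% = 10 µM 1-NA-PP1 full growth; higher means more yeast growth rescued from 5-FOA killing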); details: S. cerevisiae cbk1-as DSE1-URA3 strain, 5-FOA growth OD615, 2 d; at 50 µM; stronger effect = higher value

COc1cc(OC)c(Nc2cc(C)nc3nc(C)nn23)cc1Cl
inactive: growth inhibition [1] 4.72% | growth inhibition [2] -1.03% | viability increase [3] -1.47% | viability [4] 106% | viability [5] 104% | inhibition [6] 3.52% | RAM network inhibition [7] -0.72%

Cc1cc(/C=N/n2cnnc2)c(C)n1-c1cc(Cl)ccc1Cl
inactive: growth inhibition [1] 3.15% | growth inhibition [2] 18.3% | viability increase [3] -3.01% | viability [4] 51.9% | viability [5] 69.7% | inhibition [6] 1.85% | RAM network inhibition [7] 1.38%

Cc1cccc(NC(=O)C2CCN(S(=O)(=O)c3cccc4cccnc34)CC2)c1
inactive: growth inhibition [1] 3.19% | growth inhibition [2] 11.8% | viability increase [3] -1.52% | viability [4] 88.2% | viability [5] 81.8% | inhibition [6] 3.88% | RAM network inhibition [7] 2.49%

COc1ccc(C2C(C(N)=O)=C(C)Nc3nc(-c4ccccc4Cl)nn32)c(OC)c1 (stereo unspecified)
inactive: growth inhibition [1] -17.8% | growth inhibition [2] -11.2% | viability increase [3] -0.07% | viability [4] 93.9% | viability [5] 94.7% | inhibition [6] 1.21% | RAM network inhibition [7] -1.06%

CCCN1C(=O)c2cc(C(=O)NCc3cccs3)ccc2C1O (stereo unspecified)
inactive: growth inhibition [1] -5.98% | growth inhibition [2] -16.4% | viability increase [3] -0.99% | viability [4] 107% | viability [5] 96.7% | inhibition [6] 1.94% | RAM network inhibition [7] -0.69%

CCOC(=O)N1CCC(Nc2c(N3CCN(c4cc(Cl)ccc4C)CC3)c(=O)c2=O)CC1
inactive: growth inhibition [1] 3.09% | growth inhibition [2] 4.44% | viability increase [3] -2.34% | viability [4] 71.9% | viability [5] 72.3% | inhibition [6] 2.42% | RAM network inhibition [7] 2.95%

COc1ccc(S(=O)(=O)Cc2ccc(C(=O)N3CCN(c4ncccn4)CC3)o2)cc1
inactive: growth inhibition [1] -2.81% | growth inhibition [2] 4.27% | viability increase [3] -2.72% | viability [4] 106% | viability [5] 103% | inhibition [6] 2.58% | RAM network inhibition [7] 2.27%

CCCc1ccc(Oc2cn[nH]c2-c2ccc(O)cc2O)cc1
inactive: growth inhibition [1] -16.3% | growth inhibition [2] -10.3% | viability increase [3] -3.5% | viability [4] 82.4% | viability [5] 78.7% | inhibition [6] 0.7% | RAM network inhibition [7] 2.88%

CNC(=O)c1c(NC(=O)c2ccc(S(=O)(=O)N3CCOCC3)cc2)sc2c1CCC2
inactive: growth inhibition [1] -0.09% | growth inhibition [2] -0.055% | viability increase [3] -0.97% | viability [4] 95.9% | viability [5] 91.8% | inhibition [6] 0.78% | RAM network inhibition [7] 4.58%

CCCCOc1ccc(C2(C)CC(=O)NC2=O)cc1 (stereo unspecified)
inactive: growth inhibition [1] 19.7% | growth inhibition [2] 10.9% | viability increase [3] -1.56% | viability [4] 95.3% | viability [5] 91.8% | inhibition [6] 0.425% | RAM network inhibition [7] -1.18%

CCn1c(SCc2nc(-c3ccccc3)no2)nc2ccccc21
inactive: growth inhibition [1] -12% | growth inhibition [2] 8.5% | viability increase [3] 1.73% | viability [4] 93.1% | viability [5] 92.3% | inhibition [6] 0.38% | RAM network inhibition [7] 1.2%

COC(=O)c1c(N)sc(C(C)=O)c1C
inactive: growth inhibition [1] -7.62% | growth inhibition [2] -6.67% | viability increase [3] -2.35% | viability [4] 98.4% | viability [5] 94.8% | inhibition [6] 1.72% | RAM network inhibition [7] 5.34%

CCCCn1c(=O)n(CC(=O)Nc2ccc(C)c(Cl)c2)c(=O)c2c1ncn2Cc1ccco1
inactive: growth inhibition [1] -2.46% | growth inhibition [2] -24.8% | viability increase [3] 0.99% | viability [4] 72.2% | viability [5] 72.3% | inhibition [6] 2.23% | RAM network inhibition [7] 1.61%

O=C1C2CC=C(Cl)CC2C(=O)N1CC1Cc2ccccc2CO1 (stereo unspecified)
inactive: growth inhibition [1] -5.07% | growth inhibition [2] 0.875% | viability increase [3] 1.29% | viability [4] 96.2% | viability [5] 101% | inhibition [6] 2.77% | RAM network inhibition [7] -2.81%

Cn1cccc1Cc1nnc(SCC(=O)N2CCCCCC2)n1CCc1ccccc1
inactive: growth inhibition [1] 10% | growth inhibition [2] 25.7% | viability increase [3] -1.8% | viability [4] 95.2% | viability [5] 96.1% | inhibition [6] 2.48% | RAM network inhibition [7] 2.94%

Cn1cc(SCC(=O)NCC2CCCO2)c2ccccc21 (stereo unspecified)
inactive: growth inhibition [1] -3.53% | growth inhibition [2] 2.04% | viability increase [3] -2.67% | viability [4] 94.9% | viability [5] 93.2% | inhibition [6] 1.21% | RAM network inhibition [7] 0.31%

COCCNC(=O)c1cc(-c2ccc(Cl)c(Cl)c2)on1
inactive: growth inhibition [1] -2.25% | growth inhibition [2] -1.81% | viability increase [3] -0.93% | viability [4] 82.5% | viability [5] 87.8% | inhibition [6] 0.18% | RAM network inhibition [7] 5.68%

CCSCCOC(=O)C1=C(C)NC(=O)NC1c1ccccc1 (stereo unspecified)
inactive: growth inhibition [1] -4.77% | growth inhibition [2] -1.22% | viability increase [3] 0.68% | viability [4] 105% | viability [5] 98.1% | inhibition [6] 1.47% | RAM network inhibition [7] 0.3%

Cc1cc(N2CCN(C(c3ccccc3)c3ccc(Cl)cc3)CC2)n2ncnc2n1 (stereo unspecified)
inactive: growth inhibition [1] -1.52% | growth inhibition [2] 7.98% | viability increase [3] -4.33% | viability [4] 66.1% | viability [5] 63.2% | inhibition [6] 0.13% | RAM network inhibition [7] 3.39%

CCc1ccccc1NC1c2ccccc2C(=O)N1Cc1ccco1 (stereo unspecified)
inactive: growth inhibition [1] -4.26% | growth inhibition [2] 12.8% | viability increase [3] -4.71% | viability [4] 97.1% | viability [5] 84.8% | inhibition [6] 2.31% | RAM network inhibition [7] 3.95%

COc1ccc(OC)c(-n2c(SCC(=O)Nc3cc(C)on3)nnc2-c2c[nH]c3ccccc23)c1
inactive: growth inhibition [1] -1.04% | growth inhibition [2] 6.54% | viability increase [3] -2.74% | viability [4] 79.2% | viability [5] 78.8% | inhibition [6] 1.31% | RAM network inhibition [7] 1.29%

COc1cc(-c2nc3cnccn3c2Nc2ccccc2)ccc1O
inactive: growth inhibition [1] -7.8% | growth inhibition [2] 0.535% | viability increase [3] -5.59% | viability [4] 47.8% | viability [5] 44.7% | inhibition [6] 2.43% | RAM network inhibition [7] 0.41%

C=CCn1c(SCCN2CCCCC2)nc2c1c(=O)[nH]c(=O)n2C
inactive: growth inhibition [1] -3.65% | growth inhibition [2] 6.96% | viability increase [3] -1.07% | viability [4] 109% | viability [5] 99.8% | inhibition [6] 1.17% | RAM network inhibition [7] 1.65%

CCOC(=O)CC1=C(C#N)C(c2cccnc2)C(C(=O)OCC)=C(N)O1 (stereo unspecified)
inactive: growth inhibition [1] -0.965% | growth inhibition [2] -12.4% | viability increase [3] -3.12% | viability [4] 104% | viability [5] 99.6% | inhibition [6] 1.98% | RAM network inhibition [7] 8.18%

CSC1=N/C(=C\c2ccccc2F)C(=O)S1
inactive: growth inhibition [1] -23.1% | growth inhibition [2] -24.4% | viability increase [3] -2.19% | viability [4] 102% | viability [5] 104% | inhibition [6] 0.435% | RAM network inhibition [7] -0.79%

Cc1onc(-c2ccccc2Cl)c1C(=O)NCc1ccc2c(c1)cc(C)n2C
inactive: growth inhibition [1] -6.07% | growth inhibition [2] -12.7% | viability increase [3] -3.02% | viability [4] 95.5% | viability [5] 84.6% | inhibition [6] 1.93% | RAM network inhibition [7] 5.14%

COC(=O)C1=CN(C(C)C)C=C(C(=O)OC)C1c1cccc(OC)c1
inactive: growth inhibition [1] -3.31% | growth inhibition [2] -9.06% | viability increase [3] -4.15% | viability [4] 73.8% | viability [5] 63.2% | inhibition [6] 0.405% | RAM network inhibition [7] 5.46%

CC(C)CCn1c(SCC(N)=O)nc2c1c(=O)n(C)c(=O)n2C
inactive: growth inhibition [1] -11.8% | growth inhibition [2] -14.9% | viability increase [3] 0.12% | viability [4] 103% | viability [5] 102% | inhibition [6] -0.76% | RAM network inhibition [7] 2%

CCCc1ccc(-c2ccc(C(=O)O)cc2)nc1
inactive: growth inhibition [1] 8.77% | growth inhibition [2] 5.22% | viability increase [3] -3.24% | viability [4] 101% | viability [5] 95.9% | inhibition [6] -0.425% | RAM network inhibition [7] -2.78%

CC(C)CNS(=O)(=O)c1ccc(S(=O)(=O)N2CCN(CCC#N)CC2)cc1
inactive: growth inhibition [1] -11.7% | growth inhibition [2] -4.15% | viability increase [3] -0.2% | viability [4] 99.6% | viability [5] 103% | inhibition [6] 0.85% | RAM network inhibition [7] -0.19%

O=C(Nc1nccs1)C1CCN(S(=O)(=O)c2cccnc2)CC1
inactive: growth inhibition [1] -4.93% | growth inhibition [2] 3.12% | viability increase [3] -0.26% | viability [4] 102% | viability [5] 101% | inhibition [6] 0.905% | RAM network inhibition [7] -0.78%

COc1ccccc1C(=O)n1nc(-c2cccnc2)nc1N
inactive: growth inhibition [1] -10.2% | growth inhibition [2] -5.6% | viability increase [3] -0.72% | viability [4] 106% | viability [5] 105% | inhibition [6] 2.24% | RAM network inhibition [7] 0.59%

COc1cc(OC)cc(-c2nc(-c3ccc(Br)cc3)no2)c1
inactive: growth inhibition [1] -13.6% | growth inhibition [2] -13.2% | viability increase [3] 1.86% | viability [4] 94% | viability [5] 89.2% | inhibition [6] 3.5% | RAM network inhibition [7] 8.01%
